Experimental data from ChEMBL document CHEMBL1143911, “Studies on quinones. Part 42: Synthesis of furylquinone and hydroquinones with antiproliferative activity against human tumor cell lines” (2008).

Assays:
Assay type in all cases: functional
NCI-H460 = experiment: Cytotoxicity against human NCI-H460 cells after 48 hrs; conditions: NCI-H460, 48 h
Summary of the method: (§1)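 Adherent cells kept in RPMI-1640 with 5% heat-inactivated FBS, 2 mM glutamine and 50 µg/mL gentamycin at 37 °C, 5% CO2. Plated at 7.5 × 10⁴ cells/mL, attached overnight, then given five concentrations (maximum 150 µM; DMSO stocks diluted in medium) for 48 h. Fixed in situ, SRB-stained, absorbance at 492 nm. GI50 (50% inhibition of net growth) taken from dose–response curves.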

SF-268 = experiment: Cytotoxicity against human SF268 cells after 48 hrs; conditions: SF-268, 48 h
Summary of the method: as §1, with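 “1.5” for “7.5”, “10⁵” for “10⁴”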

MCF7 = experiment: Cytotoxicity against human MCF7 cells after 48 hrs; conditions: MCF7, 48 h
Summary of the method: as §1, with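 “1.5” for “7.5”, “10⁵” for “10⁴”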

Structure (SMILES) | GI50 (NCI-H460) | GI50 (SF-268) | GI50 (MCF7)
CN(C)/N=C/c1ccc(C2=CC(=O)C=CC2=O)o1 | 148 µM | 100 µM | 33.5 µM
CN(C)/N=C/c1ccc(C2=C(Cl)C(=O)c3ccccc3C2=O)o1 | 10.9 µM | 9.3 µM | 8.1 µM
CN(C)/N=C/c1ccc(-c2c(O)ccc(O)c2C=O)o1 | 93 µM | 38.3 µM | 29.4 µM
O=Cc1c(O)ccc(O)c1Cl | 122 µM | 18.8 µM | 15.6 µM
O=Cc1ccc(-c2c(O)ccc(O)c2C=O)o1 | 80.2 µM | 35.8 µM | 20.3 µM
CN(C)/N=C/c1ccc(C2=CC(=O)c3ccccc3C2=O)o1 | 6.8 µM | 6.5 µM | 7.7 µM
CCCCSc1c(O)ccc(O)c1C(C)=O | 63.3 µM | 27.5 µM | 29.2 µM
COC1=CC(=O)C(c2ccc(/C=N/N(C)C)o2)=CC1=O | 27.2 µM | 9.1 µM | 8.2 µM
COc1cccc2c1C(=O)c1c(O)c3c(c(O)c1C2=O)C[C@@](O)(C(=O)CO)C[C@@H]3O[C@H]1C[C@H](N)[C@H](O)[C@H](C)O1 [DOXORUBICIN] | 0.094 µM | 0.093 µM | 0.0428 µM
